Data set [1] is described as follows: Cytotoxicity against human A549 cells measured after 48 hrs by MTT assay. Format: toxicity, cell-based.
The nature of data set [2]: Cytotoxicity against primary HUVEC measured after 48 hrs by MTT assay. Format: toxicity, cell-based. The settings on record: human. (In general: Tetrazolium dyes change colour on reduction, which living cells bring about.)
Data set [3] can be described thus: Cytotoxicity against human PANC1 cells measured after 48 hrs by MTT assay. The format is toxicity, cell-based, PANC-1.
A short description of data set [4]: Cytotoxicity against human HeLa cells measured after 48 hrs by MTT assay. The format is toxicity, cell-based.
Data set [5] can be described thus: Cytotoxicity against […]-differentiated human THP1 cells measured after 48 hrs by MTT assay. The format is toxicity, cell-based, THP-1. In short, it runs like this:
(§1)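 MTT assay with 48 h compound exposure. THP-1 macrophages made by 24 h PMA treatment. Each concentration tested in triplicate in one experiment. % cytotoxicity = (control−test)/(control−blank)×100, with control = cells + DMSO and blank = medium without cells. IC50 from % survival versus concentration plots.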

Data set [6] in a line: Cytotoxicity against human THP1 cells measured after 48 hrs by MTT assay. The format is toxicity, cell-based, THP-1. In short, it runs like this:
as §1

The nature of data set [7]: Selectivity index, ratio of GI50 for human THP1 cells to MIC for Mycobacterium tuberculosis H37Ra ATCC 25177 at dormant stage. The format is toxicity, cell-based, THP-1. To be noted: read-out: Selectivity Index. In short, it runs like this:
(§2)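 SI is the cell-line GI50 divided by the dormant-stage mycobacterial MIC. […] THP-1 macrophages were PMA-differentiated for 24 h.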

Data set [8] deals with Mycobacterium tuberculosis. The data set can be described thus: Growth inhibition of Mycobacterium tuberculosis H37Ra ATCC 25177 at dormant stage measured after 12 days by XTT dye based two fold dilution method. The format is functional. The settings on record: H37Ra ATCC 25177, 288 h. In short, it runs like this: (§3)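 MTB H37Ra was grown in Dubos medium, then exposed in Mycobacterium pheli minimal medium (pH 6.6) to compounds dissolved in DMSO. The assay ended on day 8 (active) or day 12 (dormant). Viable cells were measured by XTT reduction menadione assay at 470 nm, blank-corrected, relative to vehicle control. Triplicates were expressed as mean ± SD. MIC came from dose-response curves.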

For data set [9], the system named is Mycobacterium tuberculosis. The data set can be described thus: Growth inhibition of Mycobacterium tuberculosis H37Ra ATCC 25177 at active stage measured after 8 days by XTT dye based two fold dilution method. The format is functional. The settings on record: H37Ra ATCC 25177, 192 h. A digest of the protocol:
as §3

Data set [10] is described as follows: Selectivity index, ratio of GI50 for HUVEC to MIC for Mycobacterium tuberculosis H37Ra ATCC 25177 at dormant stage.
Data set [11] relates to Mycobacterium tuberculosis. The data set is described as follows: Growth inhibition of Mycobacterium bovis BCG ATCC 35743 at active stage measured after 8 days by nitrate reductase dye based two fold dilution method. Format: functional. To be noted: BCG str. ATCC 35743, 192 h. A digest of the protocol: (§4)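 M. bovis BCG was grown in Dubos medium and assayed in Mycobacterium pheli minimal medium (pH 6.6), with compounds from DMSO stocks. Incubation lasted 8 days for active and 12 days for dormant cultures. Viability was read by nitrate reductase at 540 nm against cell-free blanks, with vehicle set as 100% growth. Primary screen was at 30, 10 and 3 µg/ml, in triplicate, mean ± SD. MIC was taken from dose-response curves.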

Data set [12] is described as follows: Selectivity index, ratio of GI50 for […]-differentiated human THP1 cells to MIC for Mycobacterium tuberculosis H37Ra ATCC 25177 at dormant stage. Format: toxicity, cell-based, THP-1. The settings on record: read-out: Selectivity Index. In short, it runs like this: as §2
Data set [13] is described as follows: Selectivity index, ratio of GI50 for human PANC1 cells to MIC for Mycobacterium tuberculosis H37Ra ATCC 25177 at dormant stage. The format is toxicity, cell-based, PANC-1. The settings on record: read-out: Selectivity Index. A digest of the protocol: as §2
Data set [14] is described as follows: Selectivity index, ratio of GI50 for human HeLa cells to MIC for Mycobacterium tuberculosis H37Ra ATCC 25177 at dormant stage. The format is toxicity, cell-based. The settings on record: read-out: Selectivity Index. In short, it runs like this: as §2
Data set [15] can be described thus: Selectivity index, ratio of GI50 for HUVEC to MIC for Mycobacterium bovis BCG ATCC 35743 at dormant stage. To be noted: pooled result: one value given for 6 cell lines, strains, targets or settings. In short, it runs like this: as §2
A short description of data set [16]: Selectivity index, ratio of GI50 for human A549 cells to MIC for Mycobacterium tuberculosis H37Ra ATCC 25177 at dormant stage. Format: toxicity, cell-based. To be noted: read-out: Selectivity Index. A digest of the protocol:
as §2

Data set [17] concerns Mycobacterium tuberculosis. The data set is described as follows: Growth inhibition of Mycobacterium bovis BCG ATCC 35743 at dormant stage measured after 12 days by nitrate reductase dye based two fold dilution method. Format: functional. The settings on record: BCG str. ATCC 35743, 288 h. In short, it runs like this: as §4

What is called GI50 is the concentration at which growth is held to half of that of the control. A high value points to less potent growth inhibition. Broadly, the IC50 is the midpoint of a concentration-inhibition curve. By IC90 is commonly meant the point of the concentration-response curve where the effect stands at 90%.

Converted amounts (≈) assume the structure as drawn.

Regarding `CC(=O)O[C@H]1C(=O)[C@@]2(C)[C@H]([C@H](OC(=O)c3ccccc3)[C@]3(O)C[C@H](OC(=O)[C@H](O)[C@@H](NC(=O)c4ccccc4)c4ccccc4)C(C)=C1C3(C)C)[C@]1(OC(C)=O)CO[C@@H]1C[C@@H]2O` [PACLITAXEL], the GI50 at 48 h in data set [1] was 0.04 µg/mL (≈ 0.0468 µM); in data set [2] it was greater than 10 µg/mL; in data set [3], 5.8 µg/mL (≈ 6.79 µM); in data set [4], 0.08 µg/mL (≈ 0.0937 µM); in data set [5], greater than 100 µg/mL; in data set [6], 5.7 µg/mL (≈ 6.68 µM).

Turning to `CO[C@H]1/C=C/O[C@@]2(C)Oc3c(C)c(O)c4c(O)c(c(/C=N/N5CCN(C)CC5)c(O)c4c3C2=O)NC(=O)/C(C)=C\C=C\[C@H](C)[C@H](O)[C@@H](C)[C@@H](O)[C@@H](C)[C@H](OC(C)=O)[C@@H]1C` [RIFAMPIN], the selectivity ratio in data set [7], in data set [12], in data set [13], in data set [14] and in [16] was 2500 in each case. For the same molecule, the IC50 in data set [8] is 0.0019 µg/mL (≈ 0.00231 µM); in data set [9], 0.0021 µg/mL (≈ 0.00255 µM); in data set [17] it was 0.0043 µg/mL (≈ 0.00523 µM). For the same molecule, the IC90 turned out to be 0.02 µg/mL (≈ 0.0243 µM) in data set [8], 0.028 µg/mL (≈ 0.034 µM) in data set [9], 0.0151 µg/mL (≈ 0.0183 µM) in data set [11] and 0.0173 µg/mL (≈ 0.021 µM) in [17]. For the same molecule, the “Selectivity Index” value in data set [10] and in data set [15] was 2500 in each case.

These data come from ChEMBL document CHEMBL3877264, “Quinolidene-rhodanine conjugates: Facile synthesis and biological evaluation” (Eur J Med Chem, 2017).
